Assay outcomes (PubChem BioAssay)
An excerpt weighted towards active compounds, which were near 1.6% of everything screened.
SKN-1 inh – inhibitors of C. elegans SKN-1 | C. elegans VP596 Pgst-4::GFP/RFP ratio, acrylamide-induced, 24 h | inhibition, % at 21.8 µM | hit rate 0.49% among 360,000 | AID 624304;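 active means interference check ratio from 0.5 to 1.5 plus GFP to RFP signal ratio inhibition reaching or exceeding a fixed threshold, cut at about 30% in these data, passing the limit was not always enough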
Arr AP2 block – inhibitors of human beta-arrestin and AP2 interaction | AID 504490 | FITC-arrestin peptide / GST-AP2 beads, flow cytometry; AP2 beta2 appendage carries R879A mutation | hit rate 0.31% among 340,000 | inhibition, % at 10 µM;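 active means inhibition above a set limit, near 3 SD of compounds lacking own fluorescence, cut at about 54% in these data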;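 further: plate controls were DMSO wells for no effect and 5 µM unlabelled arrestin peptide for full effect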
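System: GST-AP2 R879A glutathione beads; medium: PBS, Tween 20 0.05%, BSA 0.1%; reagent: fluorescein-tagged arrestin peptide at 50 nM final; schedule: pre-incubation 12 min, peptide binding 1 h, room temperature; detection: flow cytometry, FL1 (488/535 nm); read-out: inhibition as reduced fluorescein signal on beads, percent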
TbMetRS inhib – Trypanosoma brucei MetRS inhibition. hit rate 0.4% among 360,000. inhibition, % at 11.9 µM. purified T. brucei MetRS, ATP depletion, Kinase-Glo luminescence;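 active means inhibition above a per-plate cutoff of the control wells' mean inhibition plus 3 SD, cut at about 5.5% in these data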;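 further: 0% = DMSO wells median and 100% = median of wells with control inhibitor compound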
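System: purified T. brucei MetRS enzyme / Detection: Kinase-Glo luciferase luminescence reporting remaining unconsumed ATP / Medium: HEPES buffer with MgCl2, KCl, DTT, spermine, BSA, pyrophosphatase / Replication: singlicate, one well per compound / Evaluation: percent inhibition relative to median high and low control wells / Schedule: 2 h aminoacylation at 25 °C after 15 min preincubation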
Rin1-Abl PPI inh – blocks binding of human Rin1 to Abl. inhibition, % at 7.35 µM. TR-FRET Rin1/Abl binding, biochemical. AID 588664. P00519+Q13671. hit rate 0.4% among 360,000; in the data active means inhibition above about 5%, passing the limit was not always enough
Target sequence (P00519 whole entry, looked up): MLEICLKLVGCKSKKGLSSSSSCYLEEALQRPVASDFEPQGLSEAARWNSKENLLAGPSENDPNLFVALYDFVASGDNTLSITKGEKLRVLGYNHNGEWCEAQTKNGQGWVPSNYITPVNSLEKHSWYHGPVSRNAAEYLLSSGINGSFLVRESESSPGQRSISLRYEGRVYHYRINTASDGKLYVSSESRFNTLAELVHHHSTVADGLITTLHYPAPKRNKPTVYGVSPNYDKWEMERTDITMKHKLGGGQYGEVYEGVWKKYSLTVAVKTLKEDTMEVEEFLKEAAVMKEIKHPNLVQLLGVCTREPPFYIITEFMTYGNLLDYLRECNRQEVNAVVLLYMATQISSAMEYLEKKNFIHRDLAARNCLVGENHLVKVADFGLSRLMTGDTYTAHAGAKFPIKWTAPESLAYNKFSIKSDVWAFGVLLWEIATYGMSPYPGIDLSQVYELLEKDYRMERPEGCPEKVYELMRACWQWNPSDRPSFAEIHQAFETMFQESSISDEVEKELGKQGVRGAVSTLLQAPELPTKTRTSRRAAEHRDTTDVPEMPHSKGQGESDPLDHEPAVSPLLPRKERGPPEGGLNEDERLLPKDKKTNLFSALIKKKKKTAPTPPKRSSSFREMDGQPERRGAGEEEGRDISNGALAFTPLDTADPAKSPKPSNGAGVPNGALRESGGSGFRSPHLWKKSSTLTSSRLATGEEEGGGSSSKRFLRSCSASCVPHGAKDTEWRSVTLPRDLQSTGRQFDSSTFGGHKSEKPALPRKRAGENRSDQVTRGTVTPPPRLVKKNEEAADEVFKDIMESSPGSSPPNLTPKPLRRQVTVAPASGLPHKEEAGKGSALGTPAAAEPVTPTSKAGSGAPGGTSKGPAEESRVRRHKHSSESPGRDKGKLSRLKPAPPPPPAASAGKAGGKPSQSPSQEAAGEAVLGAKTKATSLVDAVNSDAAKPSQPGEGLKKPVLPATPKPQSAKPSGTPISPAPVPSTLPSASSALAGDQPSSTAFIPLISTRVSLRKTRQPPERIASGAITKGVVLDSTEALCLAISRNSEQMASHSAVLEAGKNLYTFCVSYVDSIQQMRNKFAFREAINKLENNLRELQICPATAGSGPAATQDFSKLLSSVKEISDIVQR
Target sequence (Q13671 whole entry, looked up): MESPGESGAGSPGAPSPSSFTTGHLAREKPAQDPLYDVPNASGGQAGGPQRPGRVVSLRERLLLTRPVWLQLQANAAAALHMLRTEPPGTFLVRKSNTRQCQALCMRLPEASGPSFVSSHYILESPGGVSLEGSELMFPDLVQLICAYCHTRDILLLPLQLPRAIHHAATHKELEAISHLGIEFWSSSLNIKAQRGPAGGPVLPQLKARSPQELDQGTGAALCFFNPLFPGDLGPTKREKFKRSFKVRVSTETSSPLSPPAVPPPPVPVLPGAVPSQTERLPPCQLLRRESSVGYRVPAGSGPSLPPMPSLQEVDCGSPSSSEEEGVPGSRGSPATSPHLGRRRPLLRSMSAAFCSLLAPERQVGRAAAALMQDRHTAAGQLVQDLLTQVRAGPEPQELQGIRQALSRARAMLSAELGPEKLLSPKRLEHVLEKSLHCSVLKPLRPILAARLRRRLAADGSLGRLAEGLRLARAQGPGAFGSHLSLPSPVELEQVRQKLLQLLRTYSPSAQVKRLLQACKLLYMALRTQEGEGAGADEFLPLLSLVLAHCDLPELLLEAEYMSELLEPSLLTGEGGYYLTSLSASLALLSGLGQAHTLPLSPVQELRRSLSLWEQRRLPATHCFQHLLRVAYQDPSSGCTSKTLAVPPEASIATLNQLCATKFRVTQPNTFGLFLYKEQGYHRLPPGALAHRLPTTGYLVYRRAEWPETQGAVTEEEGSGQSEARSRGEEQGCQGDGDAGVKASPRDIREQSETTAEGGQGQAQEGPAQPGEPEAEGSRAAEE
MT1-MMP act inh – inhibitors of human MT1-MMP activation; HT1080 RFP-PRO-GFP cells, GFP/RFP ratio fluorescence, overnight; percent of plate control window, DMSO zero; P50281; GFP/RFP ratio change, % at 20 µM; AID 651647; hit rate 0.061% among 360,000;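 active means GFP/RFP ratio change of at least 30% with cell ATP level not reduced by more than half and red fluorescence within 50% of control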
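Assay system: RFP-PRO-GFP reporter HT1080 cells; read-out basis: GFP/RFP fluorescence ratio; benchmarks: DMSO wells and RFP-L50D-GFP cells; doses: 20 µM single dose, 1% DMSO; schedule: overnight cell settling, then overnight compound exposure, 37 °C, 5% CO2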
Rin1-Abl confirm – Rin1-Abl interaction inhibition confirmation; shares compounds with Rin1-Abl PPI inh; TR-FRET Rin1-Abl binding, purified proteins; inhibition, % at 7.35 µM; hit rate 49% among 1,300; AID 602124
GFP quencher – GFP fluorescence interference artifact; inhibition, % at 6.75 µM; shares compounds with Rin1-Abl PPI inh; inhibitors/quenchers counterscreen; hit rate 8.5% among 1,300;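 further: ABL1-eGFP fusion protein alone without its partner RIN1-SBP; 0% = protein with vehicle and 100% = wells lacking protein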
GFP quench dose – GFP fluorescence interference dose response; shares compounds with Rin1-Abl PPI inh; GFP fluorescence interference/quenching counterscreen; IC50, µM; 230 tested, under 10 active; call rule not given here;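 further: ABL1-eGFP fusion protein alone without its RIN1 binding partner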
An asterisk follows results filed as active; . = not tested or not shown. Unless noted, no stated cut-off is given here; in the data, active means inhibition above about 6.5%; inactive means the rest.

SMILES	SKN-1 inh	Arr AP2 block	TbMetRS inhib	Rin1-Abl PPI inh	MT1-MMP act inh	Rin1-Abl confirm	GFP quencher	others
O=c1[nH]c2ccccc2nc1NCc1ccccc1	-8	26	0	-1	2	.	.
O=C1CNC(=O)N1CC(O)Cn1c2ccccc2c2ccccc21 (stereo not given)	0	-6	-1	24*	4	28*	-1	GFP quench dose=>67
CS/C(=N\S(=O)(=O)c1cccs1)Nc1ccc(F)c(Cl)c1	-14	16	1	5.0*	2	-3	1
Cc1csc2c(NC3CCN(Cc4ccccc4)CC3)ncnc12	14	-7	0	5.6*	7	0	0
CC(=O)Nc1ccc(NC(=O)CSc2nnc(-c3ccccc3)n2Cc2ccc3c(c2)OCO3)cc1	4	6	-1	7.8*	-1	4	0
COc1ccc(NC(=O)Nc2cc(C)ccc2OC)cc1	-2	4	-1	5.9*	2	-1	-2
CCc1c(C)nc(SCC(=O)N2CC(C)OC(C)C2)[nH]c1=O (stereo not given)	-22	46	-1	3	3	.	.
CC(=O)c1ccc(NC(=O)C2(S(=O)(=O)c3ccccc3)CC2)cc1	5	34	0	10*	2	-2	-1
Cc1c(C(=O)NCc2ccc3c(c2)cc(C)n3C)cccc1[N+](=O)[O-]	55	4	-1	-4	62	.	.
N#Cc1nnn2c1nc(N)c1c(Cl)cccc12	3	.	-1	0	1	.	.
CCOc1nc(Nc2ccc(OC)cc2)nc(OCC)n1	1	9	-1	9.2*	11	3	-1
CN(CC(=O)Nc1c(Cl)cccc1Cl)C(=O)c1ccc(-n2cncn2)c([N+](=O)[O-])c1	0	7	1	1	0	.	.
Cn1nccc1-c1ccc(C(=O)NCc2ccc(Cl)cc2)c2occc12	9	.	0	-6	-5	.	.
COc1ccc(S(=O)(=O)N(C)C[C@H]2Oc3ccc(NC(=O)C4CC4)cc3C(=O)N([C@H](C)CO)C[C@@H]2C)cc1	-2	35	0	19*	-2	26*	-1
Cc1ccc(S(=O)(=O)N2CCN(C(=O)c3nn(C(C)C)c(=O)c4ccccc34)CC2)cc1C	-2	34	-2	1	2	.	.
COc1ccc(C)cc1NC(=O)CN(C)C1CCCCC1	1	21	0	15*	5	-1	-1
CCCC(=O)Nc1ccc(N2CCN(C(=O)c3cc4ccccc4o3)CC2)cc1	-1	9	0	11*	5	8.1*	1
C/C(=N/NC(=O)c1cc(O)c(O)c(O)c1)c1ccc([N+](=O)[O-])cc1	6	21	1	41*	7	46*	21*
CCOC(=O)c1ccc(CNC(=O)C(Cc2c[nH]c3ccccc23)NC(C)=O)o1 (stereo not given)	-5	13	-1	8.1*	0	2	-1
COC(=O)C[C@H]1CC[C@H](NC(=O)c2ccc(F)cc2)[C@@H](CO)O1	18	.	0	.	-1	.	.
O=C(NCc1ccccc1)C1=C[C@H](c2ccc(Br)cc2)C[C@H](OCCCCO)O1	2	-15	0	1	0	.	.
CCOC(=O)C1=C(COC(=O)c2ccc(OC(C)C)cc2)NC(=O)NC1C (stereo not given)	18	38	0	1	4	.	.
O=C(Nc1nc(-c2cc(Cl)sc2Cl)cs1)c1ccc(Br)s1	-16	9	-1	6.0*	-6	-1	0
COc1ccccc1CCn1cnc(Cc2ccccc2)c1C(C)C	14	.	0	.	-2	.	.
CCOc1ccccc1N(C(=O)c1snc(C(N)=O)c1N)C(C(=O)NCc1ccccc1)c1ccc(O)cc1 (stereo not given)	9	-2	0	15*	-7	26*	1	GFP quench dose=>68
SMILES	SKN-1 inh	Arr AP2 block	TbMetRS inhib	Rin1-Abl PPI inh	MT1-MMP act inh	Rin1-Abl confirm	GFP quencher	others
CCCCCCCC(=O)N1c2ccccc2NC(=O)C1CC(=O)Nc1ccc(C(=O)O)cc1 (stereo not given)	-2	11	0	-3	1	.	.
CC(=O)Nc1cc(-c2cccnc2)cn2c(-c3ccc(F)cc3)cnc12	3	.	0	-1	-3	.	.
CC(C)(C)S(=O)N1Cc2cc(C(=O)N3CCc4ccccc4C3)nc(-c3cccc(-c4ccncc4)c3)c2[C@H]1CCO (stereo not given in full)	-10	.	0	3	-7	.	.
O=S1(=O)C[C@H](N2CCCC2)[C@@H](COCc2ccccc2)N1	-7	.	-2	6	4	.	.
CCOC(=O)c1ccc(NC(=O)N2CCN(c3ccccc3OC)CC2)cc1	0	3	0	9.4*	-1	16*	0
Cc1c(NC(=O)CSc2ncccn2)c(=O)n(-c2ccccc2)n1C	-11	-1	-1	5.4*	0	2	-1
CC(C)CCNC(=O)NC(=O)COC(=O)/C=C/c1cccc([N+](=O)[O-])c1	14	-3	1	2	4	.	.
N#CCCN(C(=O)CSc1ncccn1)c1ccc2c(c1)OCCO2	7	-7	0	8.2*	3	8.8*	-1
COc1ccc(NC(=O)C(NC(C)=O)C(=O)NCc2ccc(F)cc2)cc1 (stereo not given)	-26	24	2	1	-4	.	.
CCOc1ccccc1N(C(=O)c1snc(C(N)=O)c1N)C(C(=O)NCC1CCCO1)c1ccc2ncccc2c1 (stereo not given)	4	-2	0	21*	-3	29*	-1	GFP quench dose=>68
Cc1ccc(C(=O)NCC(=O)Nc2ccc3c(c2)CCC3)cc1C	1	5	-1	5	-3	.	.
O=C(Nc1ccc(Cl)c(Cl)c1)Nc1ccc(N2CCCC2)c(S(=O)(=O)Nc2ccccc2Cl)c1	10	-2	0	-4	-32	.	.
Oc1ccc(/C=N/Nc2cccc(Cl)n2)c(O)c1	-11	11	-1	8.1*	5	2	1
Cc1csc(SC(C)C(=O)Nc2ccc(Cl)cn2)n1 (stereo not given)	-9	10	0	-5	-3	.	.
[C-]#[N+][C@H](O[C@@H]1O[C@H](CO)[C@@H](O)[C@H](O)[C@H]1O)c1ccccc1	17	5	0	-2	0	.	.
O=c1cc(CO)[nH]nc1CO	-4	.	0	0	3	.	.
CCN(CC(=O)Nc1c(F)cccc1F)C(=O)CCN1C(=O)c2cccc([N+](=O)[O-])c2C1=O	0	6	0	1	-3	.	.
C/C(=N\OC(=O)Nc1ccccc1)c1ccc(C)cc1	10	10	-1	6.4*	-1	-1	0
